Test results taken from ChEMBL document CHEMBL3576832, “First Crystal Structures of Mycobacterium tuberculosis 6-Oxopurine Phosphoribosyltransferase: Complexes with GMP and Pyrophosphate and with Acyclic Nucleoside Phosphonates Whose Prodrugs Have Antituberculosis Activity” (J Med Chem, 2015).

What was measured:
[1] = Inhibition of Mycobacterium tuberculosis HGPRT
[2] = Inhibition of Escherichia coli HGPRT
[3] = tested on: Mycobacterium tuberculosis; assay: Antimycobacterial activity against Mycobacterium tuberculosis H37Rv […] assessed as inhibition of microbial growth incubated for 5 days by resazurin reduction microplate assay; assay type: functional; settings: 120 h
Procedure, shortened: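 H37Rv grown in 7H9 with OADC, 0.5% glycerol, 0.02% tyloxapol at 37 °C to mid-exponential phase (OD600 0.4−0.8), diluted to OD600 0.001 (~2 × 10^4 CFU/mL) in 7H9S with 0.5% DMSO; serially diluted compounds; 5 days at 37 °C, then resazurin plus Tween 80; fluorescence (ex 530/em 580 nm) read 30 h later; MIC50 from signal relative to no-inhibitor minus no-bacteria controls.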

[4] = Selectivity index, ratio of CC50 for human A549 cells to MIC50 for Mycobacterium tuberculosis H37Rv […]; assay type: functional
Procedure, shortened: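 Selectivity index computed as CC50 in A549 cells divided by MIC50 against H37Rv.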

[5] = Cytotoxicity against human A549 cells assessed as inhibition of cell proliferation incubated for 4 days by Coulter counter based assay
Procedure, shortened: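 A549 cells seeded at 7500 per well; serially diluted compounds added 24 h later; 4 days at 37 °C; cells trypsinized and counted by Coulter Counter; CC50 (50% proliferation vs untreated) obtained by extrapolation; mean ± SEM of two or three independent tests.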

[6] = Inhibition of N-terminal hexa-histidine tagged Mycobacterium tuberculosis HGPRT expressed in Escherichia coli BL-21(DE3) using PRib-PP substrate and guanine
[7] = target: T1, Hypoxanthine-guanine phosphoribosyltransferase (Homo sapiens, UniProt P00492); assay: Inhibition of human HGPRT
T1 sequence (P00492 whole entry): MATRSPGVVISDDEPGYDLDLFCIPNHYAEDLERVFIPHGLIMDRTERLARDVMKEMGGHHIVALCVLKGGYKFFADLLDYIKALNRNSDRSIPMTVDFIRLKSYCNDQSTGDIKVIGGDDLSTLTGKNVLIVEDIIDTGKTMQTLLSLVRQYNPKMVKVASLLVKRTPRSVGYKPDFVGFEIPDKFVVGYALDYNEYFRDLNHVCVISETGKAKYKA

[8] = Selectivity index, ratio of Ki for human HGPRT to Ki for N-terminal hexa-histidine tagged Mycobacterium tuberculosis HGPRT
[9] = tested on: Mycobacterium tuberculosis; assay: Potency index, ratio of Ki for GMP to Ki for compound against N-terminal hexa-histidine tagged Mycobacterium tuberculosis HGPRT expressed in Escherichia coli BL-21(DE3) using PRib-PP substrate and guanine

Nc1nc2c(ncn2[C@@H]2O[C@H](COP(=O)(O)O)[C@@H](O)[C@H]2O)c(=O)[nH]1
Ki [1]: 20 µM
Ki [2]: 526 µM

CCOC(=O)[C@H](Cc1ccccc1)NP(=O)(CCN(CCN(CCP(=O)(N[C@@H](Cc1ccccc1)C(=O)OCC)N[C@@H](Cc1ccccc1)C(=O)OCC)CCP(=O)(N[C@@H](Cc1ccccc1)C(=O)OCC)N[C@@H](Cc1ccccc1)C(=O)OCC)CCn1cnc2c(=O)[nH]cnc21)N[C@@H](Cc1ccccc1)C(=O)OCC
MIC50 [3]: 4.5 µM
Selectivity Index [4]: >6
CC50 at 96 h [5]: 28 µM

O=c1[nH]cnc2c1ncn2CC(COCP(=O)(O)O)COCP(=O)(O)O
Ki [6]: 7.7 µM

Nc1nc2c(ncn2CCN(CCN(CCO)CCP(=O)(O)O)CCP(=O)(O)O)c(=O)[nH]1
Ki [6]: 1.6 µM
Ki [7]: 0.03 µM

CCOC(=O)[C@H](Cc1ccccc1)NP(=O)(CCN(CCO)CCN(CCn1cnc2c(=O)[nH]c(N)nc21)CCP(=O)(N[C@@H](Cc1ccccc1)C(=O)OCC)N[C@@H](Cc1ccccc1)C(=O)OCC)N[C@@H](Cc1ccccc1)C(=O)OCC
MIC50 [3]: 4.5 µM
Selectivity Index [4]: >43
CC50 at 96 h [5]: 193 µM

O=c1[nH]cnc2c1ncn2CCN(CCN(CCP(=O)(O)O)CCP(=O)(O)O)CCP(=O)(O)O
Ki [6]: 1.13 µM
Ki [7]: 0.01 µM

O=c1[nH]cnc2c1ncn2CCN(CCN(CCO)CCP(=O)(O)O)CCP(=O)(O)O
Ki [6]: 22.5 µM
Ki [7]: 0.5 µM

O=c1[nH]cnc2c1ncn2CCN(CCN(CCCO)CCP(=O)(O)O)CCP(=O)(O)O
Ratio Ki [8]: 14
Ki [6]: 22.7 µM
Ki [7]: 1.64 µM

CCOC(=O)[C@H](Cc1ccccc1)NP(=O)(COCC(COCP(=O)(N[C@@H](Cc1ccccc1)C(=O)OCC)N[C@@H](Cc1ccccc1)C(=O)OCC)Cn1cnc2c(=O)[nH]c(N)nc21)N[C@@H](Cc1ccccc1)C(=O)OCC
MIC50 [3]: 11 µM
Selectivity Index [4]: >27

Nc1nc2c(ncn2CCN(CCOCCP(=O)(O)O)CCP(=O)(O)O)c(=O)[nH]1
Ki [6]: 1.4 µM

CCOC(=O)[C@H](Cc1ccccc1)NP(=O)(CCN(CCO)CCN(CCn1cnc2c(=O)[nH]cnc21)CCP(=O)(N[C@@H](Cc1ccccc1)C(=O)OCC)N[C@@H](Cc1ccccc1)C(=O)OCC)N[C@@H](Cc1ccccc1)C(=O)OCC
MIC50 [3]: 8 µM
Selectivity Index [4]: >19.5
CC50 at 96 h [5]: 156 µM

O=c1[nH]cnc2c1ncn2CC(COCCP(=O)(O)O)OCCP(=O)(O)O (stereo not drawn)
Ki [6]: > 50 µM
Ki [7]: 4 µM

Nc1nc2c(ncn2CCN(CCN(CCCO)CCP(=O)(O)O)CCP(=O)(O)O)c(=O)[nH]1
Ratio Ki [8]: 400
Ki [6]: 15.9 µM
Ki [7]: 0.04 µM

Nc1nc2c(ncn2CCOCCP(=O)(O)O)c(=O)[nH]1
Ki [6]: 1.76 µM

Nc1nc2c(ncn2CC(COCCP(=O)(O)O)OCCP(=O)(O)O)c(=O)[nH]1 (stereo not drawn)
Ki [6]: 0.69 µM
Ratio Ki [9]: 28

O=c1[nH]cnc2c1ncn2CCOCCP(=O)(O)O
Ki [6]: 18 µM

CCOC(=O)[C@H](Cc1ccccc1)NP(=O)(CCN(CCN(CCP(=O)(N[C@@H](Cc1ccccc1)C(=O)OCC)N[C@@H](Cc1ccccc1)C(=O)OCC)CCP(=O)(N[C@@H](Cc1ccccc1)C(=O)OCC)N[C@@H](Cc1ccccc1)C(=O)OCC)CCn1cnc2c(=O)[nH]c(N)nc21)N[C@@H](Cc1ccccc1)C(=O)OCC
MIC50 [3]: 4.5 µM
Selectivity Index [4]: >67
CC50 at 96 h [5]: > 300 µM

Nc1nc2c(ncn2CC(COCP(=O)(O)O)COCP(=O)(O)O)c(=O)[nH]1
Ki [6]: 0.77 µM
Ratio Ki [9]: 28

CCOC(=O)[C@H](Cc1ccccc1)NP(=O)(CCOCC(Cn1cnc2c(=O)[nH]cnc21)OCCP(=O)(N[C@@H](Cc1ccccc1)C(=O)OCC)N[C@@H](Cc1ccccc1)C(=O)OCC)N[C@@H](Cc1ccccc1)C(=O)OCC (stereo partly drawn)
MIC50 [3]: 15 µM
Selectivity Index [4]: >6
CC50 at 96 h [5]: 90 µM

O=c1[nH]cnc2c1ncn2CCN(CCOCCP(=O)(O)O)CCP(=O)(O)O
Ki [6]: > 50 µM

CCOC(=O)[C@H](Cc1ccccc1)NP(=O)(COCC(COCP(=O)(N[C@@H](Cc1ccccc1)C(=O)OCC)N[C@@H](Cc1ccccc1)C(=O)OCC)Cn1cnc2c(=O)[nH]cnc21)N[C@@H](Cc1ccccc1)C(=O)OCC
MIC50 [3]: 7.5 µM
Selectivity Index [4]: >13

CCOC(=O)[C@H](Cc1ccccc1)NP(=O)(CCOCC(Cn1cnc2c(=O)[nH]c(N)nc21)OCCP(=O)(N[C@@H](Cc1ccccc1)C(=O)OCC)N[C@@H](Cc1ccccc1)C(=O)OCC)N[C@@H](Cc1ccccc1)C(=O)OCC (stereo partly drawn)
MIC50 [3]: 9 µM
Selectivity Index [4]: >11

Nc1nc2c(ncn2CCN(CCN(CCP(=O)(O)O)CCP(=O)(O)O)CCP(=O)(O)O)c(=O)[nH]1
Ki [6]: 1.6 µM
Ki [7]: 0.03 µM
